Measured values taken from ChEMBL document CHEMBL1127427, “Effect of molecular manipulation on the estrogenic activity of a brain-targeting estradiol chemical delivery system” (J Med Chem, 1994).

Legend:
[1] = Compound was evaluated for first order half-life in brain homogenate.; format: ADME, tissue-based
Summary of the method: (§1)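 Male Sprague-Dawley rats were PBS-perfused and their organs homogenized in PBS: brain 2% w/v, liver 1.0% w/v. Compound loss followed by the fall in 360 nm absorbance. Pseudo-first-order rate constant taken from log(A360) versus time. Triplicate runs; half-life given as mean ± SEM.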

Rattus norvegicus [2] = species on record: Rattus norvegicus; experiment: Compound is tested in male rats for its effect on the prostate weight; format: functional, Prostate gland; parameters: concentration or dose not given beside the values
Summary of the method: (§2)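 Adult male Sprague-Dawley rats (175–200 g) received a single iv tail-vein dose of 0.025 mmol/kg (equal to 5 mg/kg E2-CDS) or DMSO vehicle (0.5 mL/kg). Weighed daily for 14 days. Euthanized at day 14; organ excised and weighed. Expressed as mg per 100 g body weight, mean ± SEM, n=6.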

[3] = Compound was evaluated for oxidation rate constant in brain homogenate; format: ADME, tissue-based; summary of the method: as §1
Rattus norvegicus [4] = species on record: Rattus norvegicus; experiment: Compound was tested in male rats for its effect on the seminal vesicle weight; format: functional; parameters: concentration or dose not given beside the values; summary of the method: as §2
Rattus norvegicus [5] = species on record: Rattus norvegicus; experiment: Compound is tested in male rats for its effect on the pituitary weight; format: functional; parameters: concentration or dose not given beside the values; summary of the method: as §2
Rattus norvegicus [6] = experiment: Compound is evaluated for effect on serum estradiol, 14 days subsequent to a single intravenous dose determined by means of a radioimmunoassay; format: functional, organism-based
Summary of the method: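 Adult male Sprague-Dawley rats (175–200 g), conscious and restrained, given a single tail-vein iv injection of 0.025 mmol/kg (equal to 5 mg/kg E2-CDS) or DMSO vehicle (0.5 mL/kg). Serum taken at day 14. Estradiol measured in duplicate by Coat-a-Count RIA. Antibody cross-reactivity with E2-Q+ <0.1%; detection limit 10 pg/mL. Mean ± SEM.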

[7] = Compound was evaluated for first order half-life in liver homogenate.; format: ADME, tissue-based; summary of the method: as §1
[8] = Compound was evaluated for oxidation rate constant in liver homogenate; format: ADME, tissue-based; conditions: tissue homogenate; summary of the method: as §1

Row | Compound | half-life [1] [h] | Activity (Rattus norvegicus [2]) [%] | k [3] [min⁻¹] | Activity (Rattus norvegicus [4]) [%] | Activity (Rattus norvegicus [5]) [%] | Concentration (Rattus norvegicus [6]) [pg/mL] | half-life [7] [h] | k [8] [min⁻¹]
1 | C[C@]12CC[C@@H]3c4ccc(O)cc4CC[C@H]3[C@@H]1CC[C@@H]2OC(=O)C1=CN(CCCO)C=CC1 | 2.05 | 75.22 | 0.00567 | 106.49 | 4.6 | 44.3 | 0.483 | 0.0242
2 | CN1C=CCC(C(=O)O[C@H]2CC[C@H]3[C@@H]4CCc5cc(O)ccc5[C@H]4CC[C@]23C)=C1 | 2.02 | 35.75 | 0.00577 | 68.15 | 6.46 | 53 | 0.533 | 0.0815
3 | C[C@]12CC[C@@H]3c4ccc(O)cc4CC[C@H]3[C@@H]1CC[C@@H]2OC(=O)C1=CN(Cc2ccccc2)C=CC1 | 4.8 | 67.38 | 0.00238 | 97.43 | 4.86 | 42 | 1.32 | 0.00892
4 | CCN1C=CCC(C(=O)O[C@H]2CC[C@H]3[C@@H]4CCc5cc(O)ccc5[C@H]4CC[C@]23C)=C1 | 3.3 | 32.06 | 0.00353 | 70.75 | 6.17 | 37.7 | 0.367 | 0.0323
5 | CCCCCCN1C=CCC(C(=O)O[C@H]2CC[C@H]3[C@@H]4CCc5cc(O)ccc5[C@H]4CC[C@]23C)=C1 | 4.32 | 66.26 | 0.00268 | 95.66 | 5.28 | 37.4 | 0.933 | 0.0123
6 | C[C@]12CC[C@@H]3c4ccc(O)cc4CC[C@H]3[C@@H]1CC[C@@H]2OC(=O)C1=CN(CC2CC2)C=CC1 | 1.9 | 54.31 | 0.00611 | 97.29 | 4.4 | 40.4 | 0.633 | 0.0183
7 | C[C@]12CC[C@@H]3c4ccc(O)cc4CC[C@H]3[C@@H]1CC[C@@H]2O [ESTRADIOL] | – | 62.26 | – | 107.36 | 3.88 | 22.2 | – | –
8 | CC(C)N1C=CCC(C(=O)O[C@H]2CC[C@H]3[C@@H]4CCc5cc(O)ccc5[C@H]4CC[C@]23C)=C1 | 2 | 68.64 | 0.0058 | 104.62 | 4.86 | 43.6 | 0.433 | 0.0263
9 | CCCN1C=CCC(C(=O)O[C@H]2CC[C@H]3[C@@H]4CCc5cc(O)ccc5[C@H]4CC[C@]23C)=C1 | 1.57 | 46.4 | 0.00736 | 85.97 | 5.32 | 42.9 | 0.867 | 0.0153
